Entries after “also recorded” stand apart in the source; their conditions may differ.
Legend:
[1] = tested on: MM cells (RPMI-8226, NCI-H929, U266B1, MM.1S); assay: CellTiter-Glo cell viability, multiple myeloma cell lines; assay type: cell-based, human; settings: 24 h; for Concentrations that significantly reduced MM cell viability: RPMI-8226 cells
[2] = tested on: NCI-H929 subcutaneous xenografted tumors; assay: MM subcutaneous plasmacytoma model; assay type: in vivo, hairless SCID mice; settings: for Tumor growth delay relative to vehicle-treated controls: 5 mg/kg
[3] = Pilot toxicity study, body condition scoring; assay type: in vivo, mice
In short: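 Pilot tolerability study in a small cohort of mice. Doses were chosen from a range based on NCI DTP toxicity data. A single dose was given, and toxicity was assessed qualitatively by body condition scoring.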

[4] = tested on: NCI-H929 and CD138+ MM patient bone marrow cells; assay: Cell viability, SLM6 with bortezomib; assay type: cell-based, human; settings: single agents
RPMI-8226/NIH-3T3 tumors = assay: RPMI-8226-GFP/NIH-3T3 co-injection xenograft model
[5] = Serum biochemistry and complete blood count in immunocompetent mice; assay type: in vivo; settings: C57BL/6 mice
CDK1/cyclin B = CDK1/cyclin B (Homo sapiens, UniProt P06493); assay: HotSpot in vitro kinase assay CDK1/cyclin B; assay type: biochemical; settings: read-out: IC50 CDK1/cyclin B
Chain of CDK1/cyclin B (P06493 whole entry): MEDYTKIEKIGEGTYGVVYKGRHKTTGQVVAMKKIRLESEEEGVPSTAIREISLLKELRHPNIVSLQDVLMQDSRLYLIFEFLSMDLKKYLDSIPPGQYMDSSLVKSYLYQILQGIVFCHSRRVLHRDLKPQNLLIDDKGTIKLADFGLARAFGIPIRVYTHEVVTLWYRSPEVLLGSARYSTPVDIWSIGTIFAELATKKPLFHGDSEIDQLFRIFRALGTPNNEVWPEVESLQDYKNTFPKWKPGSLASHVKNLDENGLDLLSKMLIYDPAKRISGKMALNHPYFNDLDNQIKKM
Chain of CDK1/cyclin B (P14635 whole entry partner): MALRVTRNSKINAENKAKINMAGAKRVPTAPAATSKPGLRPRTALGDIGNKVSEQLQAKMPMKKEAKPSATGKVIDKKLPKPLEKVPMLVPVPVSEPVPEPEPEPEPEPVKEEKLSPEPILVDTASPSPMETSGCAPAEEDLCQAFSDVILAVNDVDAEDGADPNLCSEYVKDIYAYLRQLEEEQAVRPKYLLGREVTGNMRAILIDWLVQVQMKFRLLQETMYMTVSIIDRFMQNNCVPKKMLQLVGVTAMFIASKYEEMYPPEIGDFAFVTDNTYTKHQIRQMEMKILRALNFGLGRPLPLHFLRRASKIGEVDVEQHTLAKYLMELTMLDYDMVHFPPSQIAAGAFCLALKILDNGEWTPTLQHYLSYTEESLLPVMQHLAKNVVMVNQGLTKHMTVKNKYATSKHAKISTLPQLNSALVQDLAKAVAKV

CDK4/cyclin D1 = CDK4/cyclin D1 (Homo sapiens, UniProt P11802); assay: HotSpot in vitro kinase assay CDK4/cyclin D1; assay type: biochemical; settings: read-out: IC50 CDK4/cyclin D1
Chain of CDK4/cyclin D1 (P11802 whole entry): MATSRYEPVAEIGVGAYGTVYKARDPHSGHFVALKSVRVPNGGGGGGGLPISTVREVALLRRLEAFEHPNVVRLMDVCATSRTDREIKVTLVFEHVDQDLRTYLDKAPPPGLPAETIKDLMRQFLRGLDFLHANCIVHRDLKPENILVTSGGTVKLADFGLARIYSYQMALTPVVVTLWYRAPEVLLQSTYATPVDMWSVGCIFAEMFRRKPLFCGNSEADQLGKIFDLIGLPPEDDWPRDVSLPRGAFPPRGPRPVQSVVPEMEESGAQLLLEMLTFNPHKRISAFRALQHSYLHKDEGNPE
Chain of CDK4/cyclin D1 (P24385 whole entry partner): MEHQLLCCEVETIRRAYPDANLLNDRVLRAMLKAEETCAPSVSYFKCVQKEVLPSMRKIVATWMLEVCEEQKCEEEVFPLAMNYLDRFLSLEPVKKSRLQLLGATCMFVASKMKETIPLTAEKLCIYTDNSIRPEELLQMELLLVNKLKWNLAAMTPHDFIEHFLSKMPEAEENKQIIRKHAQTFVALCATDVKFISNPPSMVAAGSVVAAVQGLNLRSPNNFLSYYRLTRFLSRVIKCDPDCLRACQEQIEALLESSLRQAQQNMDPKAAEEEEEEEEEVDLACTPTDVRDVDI

CDK7/cyclin H = CDK7/cyclin H (Homo sapiens, UniProt P50613); assay: HotSpot in vitro kinase assay CDK7/cyclin H; assay type: biochemical; settings: read-out: IC50 CDK7/cyclin H
Chain of CDK7/cyclin H (P50613 whole entry): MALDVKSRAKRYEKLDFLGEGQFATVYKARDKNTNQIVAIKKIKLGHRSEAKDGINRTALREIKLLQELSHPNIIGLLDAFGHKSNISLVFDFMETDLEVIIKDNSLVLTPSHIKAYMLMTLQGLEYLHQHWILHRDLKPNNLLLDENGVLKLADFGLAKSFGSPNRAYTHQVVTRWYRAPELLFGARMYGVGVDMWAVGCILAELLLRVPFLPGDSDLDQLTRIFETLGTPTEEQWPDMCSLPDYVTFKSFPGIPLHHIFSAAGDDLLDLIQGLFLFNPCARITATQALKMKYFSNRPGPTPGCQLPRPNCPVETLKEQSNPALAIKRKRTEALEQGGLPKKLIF
Chain of CDK7/cyclin H (P51946 whole entry partner): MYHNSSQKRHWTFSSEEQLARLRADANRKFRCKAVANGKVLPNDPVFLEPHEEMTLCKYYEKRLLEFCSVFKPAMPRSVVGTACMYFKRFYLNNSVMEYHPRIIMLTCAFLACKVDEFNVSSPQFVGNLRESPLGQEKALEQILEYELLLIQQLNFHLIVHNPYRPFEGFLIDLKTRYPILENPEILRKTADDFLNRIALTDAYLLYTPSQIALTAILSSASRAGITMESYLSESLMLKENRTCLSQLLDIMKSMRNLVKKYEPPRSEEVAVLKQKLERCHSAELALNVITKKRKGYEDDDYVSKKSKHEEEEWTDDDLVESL
Chain of CDK7/cyclin H (P51948 whole entry partner): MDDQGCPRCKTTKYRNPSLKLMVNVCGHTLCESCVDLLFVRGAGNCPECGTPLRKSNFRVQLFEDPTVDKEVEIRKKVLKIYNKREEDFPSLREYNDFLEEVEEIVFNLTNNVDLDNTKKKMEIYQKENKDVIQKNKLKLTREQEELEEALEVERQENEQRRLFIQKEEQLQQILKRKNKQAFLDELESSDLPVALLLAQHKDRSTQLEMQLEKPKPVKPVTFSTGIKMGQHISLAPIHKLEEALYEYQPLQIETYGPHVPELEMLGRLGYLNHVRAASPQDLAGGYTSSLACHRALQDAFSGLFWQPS

PKC [6] = assay: Phorbol ester-induced PKC and ERK phosphorylation in MM cells; assay type: cell-based, human; settings: MM cells stimulated with phorbol-12-myristate-13-acetate
CDK9 [7] = assay: CDK9 signaling, Western blots in MM cells; assay type: cell-based, human; settings: NCI-H929 cells, 2 hours
CDK7 = assay: RNA polymerase II Ser5 phosphorylation; assay type: cell-based, human; settings: NCI-H929 cells, 2 hours
[8] = tested on: cyclin D1, c-Maf, c-Myc, L-Myc; assay: Expression of MM oncogenes, Western blot and RT-PCR; assay type: cell-based, human; settings: 250 nM
CDK9/cyclin K = CDK9/cyclin K (Homo sapiens, UniProt P50750); settings: read-out: IC50 CDK9/cyclin K kinase activity
Chain of CDK9/cyclin K (P50750 whole entry): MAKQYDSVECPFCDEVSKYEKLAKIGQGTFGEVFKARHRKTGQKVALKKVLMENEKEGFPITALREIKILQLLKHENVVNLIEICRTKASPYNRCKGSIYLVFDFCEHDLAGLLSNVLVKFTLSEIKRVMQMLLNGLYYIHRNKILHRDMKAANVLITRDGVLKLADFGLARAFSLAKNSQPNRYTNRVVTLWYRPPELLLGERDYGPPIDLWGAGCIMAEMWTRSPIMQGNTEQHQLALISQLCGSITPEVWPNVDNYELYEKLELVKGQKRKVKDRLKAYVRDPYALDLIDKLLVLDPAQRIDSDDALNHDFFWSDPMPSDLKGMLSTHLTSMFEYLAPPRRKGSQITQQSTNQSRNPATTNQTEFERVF
Chain of CDK9/cyclin K (O75909 whole entry partner): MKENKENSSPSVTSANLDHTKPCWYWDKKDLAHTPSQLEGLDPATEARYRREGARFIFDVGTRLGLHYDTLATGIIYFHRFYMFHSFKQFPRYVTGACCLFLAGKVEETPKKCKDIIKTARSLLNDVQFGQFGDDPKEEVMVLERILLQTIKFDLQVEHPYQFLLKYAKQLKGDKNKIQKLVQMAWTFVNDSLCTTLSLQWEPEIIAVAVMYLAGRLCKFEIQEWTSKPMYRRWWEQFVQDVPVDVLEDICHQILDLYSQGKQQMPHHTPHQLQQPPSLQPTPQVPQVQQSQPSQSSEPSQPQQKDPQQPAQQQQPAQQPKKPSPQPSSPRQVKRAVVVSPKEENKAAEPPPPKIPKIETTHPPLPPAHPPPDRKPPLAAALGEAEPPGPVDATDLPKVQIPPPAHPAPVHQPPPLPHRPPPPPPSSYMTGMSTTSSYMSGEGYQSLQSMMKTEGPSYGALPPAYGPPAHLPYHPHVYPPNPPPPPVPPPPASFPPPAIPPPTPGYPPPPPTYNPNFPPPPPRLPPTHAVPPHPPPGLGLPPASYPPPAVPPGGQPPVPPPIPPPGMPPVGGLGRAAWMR

CDK9/cyclin T1 = CDK9/cyclin T1 (Homo sapiens, UniProt P50750); settings: read-out: IC50 CDK9/cyclin T1 kinase activity
Chain of CDK9/cyclin T1 (P50750 whole entry): as the sequence (P50750 whole entry) above
Chain of CDK9/cyclin T1 (O60563 whole entry partner): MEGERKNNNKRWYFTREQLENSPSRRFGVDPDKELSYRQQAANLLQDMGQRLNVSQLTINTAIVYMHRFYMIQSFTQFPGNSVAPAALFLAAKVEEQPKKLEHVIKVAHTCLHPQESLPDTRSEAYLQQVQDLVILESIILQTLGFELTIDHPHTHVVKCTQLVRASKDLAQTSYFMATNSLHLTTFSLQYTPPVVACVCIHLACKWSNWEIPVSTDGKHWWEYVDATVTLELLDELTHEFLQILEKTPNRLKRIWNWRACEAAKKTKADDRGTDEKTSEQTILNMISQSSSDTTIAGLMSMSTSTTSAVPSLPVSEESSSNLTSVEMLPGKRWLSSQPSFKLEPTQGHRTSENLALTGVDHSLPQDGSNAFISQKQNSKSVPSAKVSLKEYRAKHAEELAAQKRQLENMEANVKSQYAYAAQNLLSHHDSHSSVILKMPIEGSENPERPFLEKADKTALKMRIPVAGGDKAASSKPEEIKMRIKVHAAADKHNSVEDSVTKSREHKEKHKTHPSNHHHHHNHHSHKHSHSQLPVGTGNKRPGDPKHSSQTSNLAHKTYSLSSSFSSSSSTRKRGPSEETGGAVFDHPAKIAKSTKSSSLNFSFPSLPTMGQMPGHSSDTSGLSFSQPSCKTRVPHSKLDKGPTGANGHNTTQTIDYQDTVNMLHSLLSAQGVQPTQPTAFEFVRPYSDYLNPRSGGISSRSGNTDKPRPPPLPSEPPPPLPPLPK

CDK2/cyclin A = CDK2/cyclin A (Homo sapiens, UniProt P24941); settings: read-out: IC50 CDK2/cyclin A
[9] = tested on: human cell lines derived from multiple tumor types; assay: CellTiter-Glo cell viability, panel of tumor cell lines; assay type: cell-based
[10] = tested on: primary CD138-positive plasma cells from MM patient bone marrow biopsies; assay: Cell viability of primary MM patient plasma cells; assay type: cell-based, human; settings: 24 h; cells from 2 patients
In short: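 Bone marrow aspirates from MM patients were separated on Ficoll-Paque. CD138+ plasma cells were isolated with magnetic anti-CD138 beads, and purity was checked by FACS. Cells were cultured in RPMI 1640 with 10% FBS and gentamycin at 37°C and 5% CO2, then treated with the test compound at a range of concentrations for 24 h. Viability was read by CellTiter-Glo luminescence; mean ± S.E (n=3).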

RPMI-8226 cells = assay: Apoptosis, cleaved caspase-3 flow cytometry in MM cells; assay type: cell-based, human; settings: 16 hours
[11] = tested on: H460, A172, HT29, HepG2, hFOB and MRC-5 cells; assay type: cell-based, human; settings: 500 nM, 16 hours
PKC [12] = settings: cited from earlier work
CDK9 [13] = biological target: CDK9 (Homo sapiens, UniProt P50750); settings: cited from earlier work
Chain of CDK9 (Homo sapiens, UniProt P50750) (P50750 whole entry): as the sequence (P50750 whole entry) above
Chain of CDK9 (Homo sapiens, UniProt P50750) (O60563 whole entry partner): as the sequence (O60563 whole entry partner) above

[14] = cited from earlier work

## N/C(=N\O)c1cn(C2OC(CO)C(O)C2O)c2ncnc(N)c12 (stereo not drawn) [SLM5]
[1]
  Concentrations that significantly reduced MM cell viability: less than 250 nM
[2]; weekly i.p.
  Tumor growth delay relative to vehicle-treated controls: 7 days
[3]; single dose of 5 mg/kg
  Toxicity by body condition scoring: no overt toxicity

## CC(C)[C@H](CO)Nc1nc(Nc2cccc(Cl)c2)c2ncn(C(C)C)c2n1 [purvalanol A]
[1]
  Effect on MM cell viability: neither LiCl nor purvalanol A reduced MM cell viability; also recorded: relatively insensitive

## O=C1Cc2c([nH]c3ccc([N+](=O)[O-])cc23)-c2ccccc2N1 [alsterpaullone]
[1]
  Effect on MM cell viability: micromolar concentrations of alsterpaullone) were able to reduce the viability of MM cells

## CC(C)C[C@H](NC(=O)[C@H](Cc1ccccc1)NC(=O)c1cnccn1)B(O)O [bortezomib, reference compound]
[4]
  Sensitivity of MM cell lines and primary patient plasma cells to single agent: sensitive

## N=C(N)c1cn(C2OC(CO)C(O)C2O)c2ncnc(N)c12 (stereo not drawn) [SLM7]
[1]
  Concentrations that significantly reduced MM cell viability: less than 250 nM
[2]; weekly i.p.
  Tumor growth delay relative to vehicle-treated controls: 7 days
[3]; single dose of 5 mg/kg
  Toxicity by body condition scoring: no overt toxicity

## CN1CC[C@H](c2c(O)cc(O)c3c(=O)cc(-c4ccccc4Cl)oc23)[C@H](O)C1 [flavopiridol, reference compound]
[1]
  Effect on MM cell viability: able to reduce the viability of MM cells
RPMI-8226/NIH-3T3 tumors; 5.0 mg/kg, weekly i.p.
  Anti-MM activity in vivo: no anti-MM activity

## N/N=C(\N)c1cn(C2OC(CO)C(O)C2O)c2ncnc(N)c12 (stereo not drawn) [SLM6]
[1]
  Effect on MM cell viability: able to reduce the viability of MM cells
  Concentrations that significantly reduced MM cell viability: less than 250 nM
[2]; 1 mg/kg i.p., 48 hours
  Apoptotic markers in tumors (immunohistochemistry): regions of intense cleaved caspase-3 and cleaved caspase-8 immunostaining
[2]; 1 mg/kg i.p., single dose on day 1
  Duration of sustained anti-tumor activity: 5 weeks
[3]; single dose of 1 mg/kg
  Toxicity by body condition scoring: no overt toxicity
[5]
  Effects on normal hematopoiesis, complete blood count with differential: no effects on normal hematopoiesis in vivo other than modest thrombocytopenia
  Systemic toxicity by serum biochemistry: no signs of systemic toxicity
CDK1/cyclin B
  IC50: < 300 nM
CDK4/cyclin D1
  IC50: > 10000 nM
CDK7/cyclin H
  IC50: > 10000 nM
PKC [6]
  Phorbol ester-induced PKC or ERK phosphorylation: no effect
CDK9 [7]
  Lowest concentration inhibiting phosphorylation of RNA polymerase II at Ser2: 250 nM
  Phosphorylation of CDK9 at Thr186: inhibited phosphorylation of CDK9 at Thr186
CDK7
  Phosphorylation of RNA polymerase II at Ser5: no effect
[8]; 6 hours, RPMI-8226 and U266B1 cells
  c-Myc and cyclin D1 mRNA transcripts (RT-PCR): decreased c-Myc and cyclin D1 mRNA transcripts
[8]; time course, U266B1, RPMI-8226, NCI-H929 cells
  Oncogene protein expression (Western blot): repressed the expression of cyclin D1 in U266B1 cells and c-Maf expression in RPMI-8226 cells; also recorded: repressed c-Myc protein levels in RPMI-8226 and NCI-H929 cells, and suppressed L-Myc expression in U266B1 cells
[4]
  Sensitivity of MM cell lines and primary patient plasma cells to single agent: sensitive
CDK9/cyclin K
  IC50: 280 nM
CDK9/cyclin T1
  IC50: 133 nM
CDK2/cyclin A
  IC50: < 300 nM
RPMI-8226/NIH-3T3 tumors; 0.5 mg/kg, weekly i.p.
  Size of MM tumors relative to vehicle-treated controls: significantly reduced the size of MM tumors
  Time to evident anti-MM effects after first treatment: ≤ 7 days
RPMI-8226/NIH-3T3 tumors; repeated dosing, 0.5 mg/kg weekly i.p.
  Mouse body weight or body condition scoring: no effect

## CC[C@H](CO)Nc1nc(NCc2ccccc2)c2ncn(C(C)C)c2n1 [roscovitine]
[1]
  Effect on MM cell viability: relatively insensitive

## O=C1NC(=NCc2cccs2)S/C1=C\c1ccc2ncccc2c1 [RO3306]
[1]
  Effect on MM cell viability: relatively insensitive

## O=c1[nH]cc(F)c(=O)[nH]1 [5′-fluorouracil]
[1]
  Effect on MM cell viability: relatively insensitive

## [Cl-].[Li+] [LiCl, lithium chloride]
[1]
  Effect on MM cell viability: neither LiCl nor purvalanol A reduced MM cell viability; also recorded: relatively insensitive

## NNc1c(C(N)=O)c2c(N)ncnc2n1[C@@H]1O[C@H](CO)[C@@H](O)[C@H]1O [SLM3]
[9]; MM cell lines and primary patient plasma cells vs other tumor types
  Sensitivity of MM cells relative to other tumor types: 3 to 10 times
[9]; read-out: IC50, cell viability, 24 h, breast, colon, lung, hepatocellular, glioma and one of two pancreatic cancer cell lines
  IC50: > 2000 nM
[1]
  Effect on MM cell viability: superior activity compared to other nucleoside analogs
  Concentrations that significantly reduced MM cell viability: less than 250 nM
[1]; read-out: IC50, cell viability, MM cells
  IC50: 200 to 400 nM
[10]
  Activity on cell viability of primary plasma cells: confirmed this activity
RPMI-8226 cells; RPMI-8226, increasing concentrations
  Apoptotic marker cleaved caspase-3: dose-dependent increase
[11]
  Apoptosis (active caspase-3 positive cells): negligible levels of apoptosis
PKC [12]
  Activity against PKC in vitro: modest activity
CDK9 [13]
  Activity against CDK9 in vitro: modest activity

## Nc1nc(Cl)nc2c1ncn2[C@H]1C[C@H](O)[C@@H](CO)O1 [cladribine]
[1]
  Effect on MM cell viability: relatively insensitive

## NC(=O)c1cn([C@@H]2O[C@H](CO)[C@@H](O)[C@H]2O)c2ncnc(N)c12 [sangivamycin, reference compound]
[1]
  Concentrations that significantly reduced MM cell viability: less than 250 nM
RPMI-8226 cells; RPMI-8226, 500 nM
  MM cell apoptosis (cleaved caspase-3 positive cells): 60-80%
PKC [6]
  Phorbol ester-induced PKC or ERK phosphorylation: significantly reduced phosphorylation of both kinases
PKC [12]
  Activity against PKC: known to inhibit PKC
[14]
  Safety in humans, phase I trial: demonstrated the safety of this compound in humans

## Nc1ccn([C@@H]2O[C@H](CO)[C@@H](O)C2(F)F)c(=O)n1 [gemcitabine]
[1]
  Effect on MM cell viability: relatively insensitive

## Cl.NNc1c(C(N)=O)c2c(N)ncnc2n1C1OC(CO)C(O)C1O (stereo not drawn) [SLM3 HCl]
[2]; 25 mg/kg, weekly i.p.
  Effect on the growth of MM tumors: no effect
[3]; single dose of 25 mg/kg
  Toxicity by body condition scoring: no overt toxicity
